# Test results from ChEMBL document CHEMBL1671681, “Distribution of serotypes, genotypes, and resistance determinants among macrolide-resistant Streptococcus pneumoniae isolates” (2010).
# What was measured:
# Assay type in all cases: functional
# Streptococcus pneumoniae [1] = assay: Antimicrobial activity against erythromycin-resistant Streptococcus pneumoniae by broth microdilution method in presence of clavulanic acid
# How it was run: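 Broth microdilution in commercial pre-made microtiter trays using cation-adjusted Mueller-Hinton broth with 3 to 5% lysed horse blood. Pneumococcal isolates were tested, and MICs were interpreted by CLSI criteria.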
# Streptococcus pneumoniae [2] = assay: Antimicrobial activity against erythromycin-resistant Streptococcus pneumoniae assessed as resistant isolates by broth microdilution method in presence of clavulanic acid
# How it was run: (§1)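 Isolates were tested by broth microdilution in commercial microtiter trays. Medium was cation-adjusted Mueller-Hinton broth supplemented with 3 to 5% lysed horse blood. MICs were interpreted by CLSI criteria. For penicillin, the pre-2008 breakpoints were applied (susceptible ≤0.06 mg/liter).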
# Streptococcus pneumoniae [3] = assay: Antimicrobial activity against erythromycin-resistant Streptococcus pneumoniae assessed as susceptible isolates by broth microdilution method in presence of clavulanic acid; how it was run: as §1
# Streptococcus pneumoniae [4] = assay: Antimicrobial activity against erythromycin-resistant Streptococcus pneumoniae assessed as resistant isolates by broth microdilution method; how it was run: as §1
# Streptococcus pneumoniae [5] = assay: Antimicrobial activity against erythromycin-resistant Streptococcus pneumoniae by broth microdilution method
# How it was run: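 Isolates were tested by broth microdilution in commercial microtiter trays. Medium was cation-adjusted Mueller-Hinton broth supplemented with 3 to 5% lysed horse blood. MICs were interpreted by CLSI criteria.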
# Streptococcus pneumoniae [6] = assay: Antimicrobial activity against erythromycin-resistant Streptococcus pneumoniae assessed as susceptible isolates by broth microdilution method; how it was run: as §1
Compound,MIC (Streptococcus pneumoniae [1]),MIC50 (Streptococcus pneumoniae [1]),MIC90 (Streptococcus pneumoniae [1]),Activity (Streptococcus pneumoniae [2]),Activity (Streptococcus pneumoniae [3]),Activity (Streptococcus pneumoniae [4]),MIC (Streptococcus pneumoniae [5]),MIC50 (Streptococcus pneumoniae [5]),MIC90 (Streptococcus pneumoniae [5]),Activity (Streptococcus pneumoniae [6])
CC1(C)S[C@@H]2[C@H](NC(=O)[C@H](N)c3ccc(O)cc3)C(=O)N2[C@H]1C(=O)O [AMOXICILLIN],< 2 µg/mL,< 2 µg/mL,> 8 µg/mL,28.4%,66.7%,,,,,
CC[C@H]1OC(=O)[C@H](C)[C@@H](O[C@H]2C[C@@](C)(OC)[C@@H](O)[C@H](C)O2)[C@H](C)[C@@H](O[C@@H]2O[C@H](C)C[C@H](N(C)C)[C@H]2O)[C@](C)(O)C[C@@H](C)CN(C)[C@H](C)[C@@H](O)[C@]1(C)O [AZITHROMYCIN],,,,,,100%,> 2 µg/mL,> 2 µg/mL,> 2 µg/mL,0%
CO/N=C(\C(=O)N[C@@H]1C(=O)N2C(C(=O)O)=C(COC(C)=O)CS[C@H]12)c1csc(N)n1 [CEFOTAXIME],,,,,,5.9%,,1 µg/mL,2 µg/mL,62.7%
O=C(N[C@H](CO)[C@H](O)c1ccc([N+](=O)[O-])cc1)C(Cl)Cl [CHLORAMPHENICOL],,,,,,33.3%,,4 µg/mL,8 µg/mL,66.7%
CCC[C@@H]1C[C@@H](C(=O)N[C@@H]([C@H]2O[C@H](SC)[C@H](O)[C@@H](O)[C@H]2O)[C@H](C)Cl)N(C)C1 [CLINDAMYCIN],,,,,,67.6%,,> 2 µg/mL,> 2 µg/mL,30.4%
CC[C@H]1OC(=O)[C@H](C)[C@@H](O[C@H]2C[C@@](C)(OC)[C@@H](O)[C@H](C)O2)[C@H](C)[C@@H](O[C@@H]2O[C@H](C)C[C@H](N(C)C)[C@H]2O)[C@](C)(O)C[C@@H](C)C(=O)[C@H](C)[C@@H](O)[C@]1(C)O [ERYTHROMYCIN],,,,,,100%,> 2 µg/mL,> 2 µg/mL,> 2 µg/mL,0%
COc1c(N2CCNC(C)C2)c(F)cc2c(=O)c(C(=O)O)cn(C3CC3)c12 (stereo not drawn) [GATIFLOXACIN],,,,,,0%,< 0.5 µg/mL,< 0.5 µg/mL,< 0.5 µg/mL,100%
C[C@H]1COc2c(N3CCN(C)CC3)c(F)cc3c(=O)c(C(=O)O)cn1c23.C[C@H]1COc2c(N3CCN(C)CC3)c(F)cc3c(=O)c(C(=O)O)cn1c23.O [LEVOFLOXACIN],,,,,,0%,,1 µg/mL,1 µg/mL,100%
CC(=O)NC[C@H]1CN(c2ccc(N3CCOCC3)c(F)c2)C(=O)O1 [LINEZOLID],,,,,,0%,,1 µg/mL,1 µg/mL,100%
C[C@@H](O)[C@H]1C(=O)N2C(C(=O)O)=C(S[C@@H]3CN[C@H](C(=O)N(C)C)C3)[C@H](C)[C@H]12 [MEROPENEM],,,,,,34.3%,,0.5 µg/mL,1 µg/mL,33.3%
COc1c(N2C[C@@H]3CCCN[C@@H]3C2)c(F)cc2c(=O)c(C(=O)O)cn(C3CC3)c12 [MOXIFLOXACIN],,,,,,0%,,,,100%
CC1(C)S[C@@H]2[C@H](NC(=O)Cc3ccccc3)C(=O)N2[C@H]1C(=O)O [PENICILLIN G],,,,,,68.6%,,2 µg/mL,4 µg/mL,24.5%
CN(C)[C@@H]1C(O)=C(C(N)=O)C(=O)[C@@]2(O)C(O)=C3C(=O)c4c(O)cccc4[C@@](C)(O)[C@H]3C[C@@H]12 [TETRACYCLINE],,,,,,74.5%,,≥ 8 µg/mL,≥ 8 µg/mL,24.5%
CN[C@H](CC(C)C)C(=O)N[C@H]1C(=O)N[C@@H](CC(N)=O)C(=O)N[C@H]2C(=O)N[C@H]3C(=O)N[C@H](C(=O)N[C@H](C(=O)O)c4cc(O)cc(O)c4-c4cc3ccc4O)[C@H](O)c3ccc(c(Cl)c3)Oc3cc2cc(c3O[C@@H]2O[C@H](CO)[C@@H](O)[C@H](O)[C@H]2O[C@H]2C[C@](C)(N)[C@H](O)[C@H](C)O2)Oc2ccc(cc2Cl)[C@H]1O [VANCOMYCIN],,,,,,0%,,< 0.5 µg/mL,< 0.5 µg/mL,100%
